Results taken from ChEMBL document CHEMBL4513216, “Probing the Open Global Health Chemical Diversity Library for Multistage-Active Starting Points for Next-Generation Antimalarials” (ACS Infect Dis, 2020).

Assay: Toxicity liver stage against HepG2, at 10uM
Assay type: cell-based
Design: test concentration 10 uM, cell line HepG2-A16-CD81EGFP
Conditions: human, HepG2-A16-CD81EGFP cells; read-out: INHIBITION
In short: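 Uninfected HepG2-A16-CD81EGFP cells, 3 × 10^3 per well, 1536-well, plated on prespotted compound at 10 μM final, parasite-free screening media added to match infected plates; puromycin 10 μM positive, DMSO 0.5% negative; run in parallel with 48 h PbLuc assay at 37 °C, 5% CO2; viability by CellTiter-Glo luminescence, normalized to controls.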

Row | SMILES | cytotoxicity at 10 µM
1 | CCOC(=O)C1(Cc2cccc(OC)c2)CCN(Cc2ccon2)CC1 | 2.61%
2 | CCOn1c(SC(C)C)nc2ccccc2c1=O | -5.36%
3 | c1cncc(-c2nnc([C@H]3CCN(CC4CCCCC4)C3)o2)c1 | -6.72%
4 | O=C(c1ccno1)N1C[C@@H](F)[C@@H](OCc2nc3ccccc3o2)C1 | 7.61%
5 | O=C(c1cc2c(Cl)cccc2[nH]1)N1CCN(CCc2ccccn2)CC1 | 3.07%
6 | CC(O)(CNC(=O)c1c(F)cccc1Cl)c1ccco1 (stereo not given) | 2.22%
7 | O=C(NCCN1CCC(c2cccs2)CC1)c1ccc(F)cc1Cl | -2.83%
8 | COCCNC(=O)NC1(c2nc(-c3ccncc3)no2)CCCCC1 | -2.46%
9 | CN1CCCN(C(=O)c2nc3c(n2C)CCN(c2ncccn2)C3)CC1 | -9.18%
10 | CCNC(=O)c1ccc2ccc(N(CC)CC)n2c1 | 1.67%
11 | CNC(=O)[C@H]1C[C@@H]2CN(c3cc(OC)ncn3)C[C@@H]2N1C(C)C | -8.84%
12 | Cc1cccc(CO[C@H]2CO[C@@]3(CCN(S(=O)(=O)N(C)C)C3)C2)n1 | 7.7%
13 | CN(C)S(=O)(=O)N1C[C@@H](OCc2ccccn2)[C@H]2OCCC[C@H]21 | 10.7%
14 | O=C(O)c1ccc2c(CN3CCOCC3)c[nH]c2c1 | 4.91%
15 | Cc1cc(-c2cccc(C(=O)O)c2)nc(C2CCN(C(C)C)CC2)n1 | -0.723%
16 | Cn1nccc1CCC(=O)N1CCCC(Cc2cccnc2)C1 (stereo not given) | -3.14%
17 | Cc1nc(Nc2ncccn2)cc(C2CCCN2CC(C)C)n1 (stereo not given) | 7.02%
18 | O=c1c(Cc2ccccc2)c(O)ccn1CCc1ccccc1 | 10.3%
19 | CC(C)c1noc(C[S+]([O-])CC(=O)Nc2cc(F)ccc2F)n1 (stereo not given) | 8.15%
20 | CC(C)(C)c1nc(CN2CCC(N3CCCCC3)CC2)no1 | -0.48%
21 | Cc1cccc(C(C)C)c1NC(=O)NCCN(C(C)C)C(C)C | -8.98%
22 | CC(c1nc(C2CC2)no1)N1CCc2c(ncn2C)C1 (stereo not given) | 1.09%

Row | SMILES | cytotoxicity at 10 µM
23 | O=C(c1cnc(NCc2cccnc2)c(Cl)c1)N1CCCCC1 | 8.89%
24 | O=C1OCCCN1Cc1nc(-c2ccc(N3CCCCC3)cc2)no1 | 7.04%
25 | Cc1nc(CCCNC(=O)Nc2cc(F)cc(F)c2)n[nH]1 | -8.39%
26 | COc1ccnc(N2CCN(Cc3ncc(-c4ccccc4)o3)CC2)n1 | -10.2%
27 | CCc1cc(CNC(=O)N(C2CC2)C(C)c2ccco2)[nH]n1 (stereo not given) | 4.18%
28 | O=C(CCn1cccn1)NCC(c1cccs1)N1CCOCC1 (stereo not given) | -2.49%
29 | COc1ccc(CNC(C)c2ccc(Cl)cc2)c(OC)c1OC (stereo not given) | 7.74%
30 | CCc1nc(NS(=O)(=O)c2ccc(F)cc2Cl)no1 | 0.528%
31 | Cc1cc(C(=O)CN2C(=O)c3ccccc3CS2(=O)=O)c(C)[nH]1 | 13.5%
32 | Cc1cc(=O)n(C)cc1NC(=O)Cc1cc(F)ccc1F | -11.4%
33 | Cc1cnn(C2CCN(Cc3ccccc3)C2)c1N (stereo not given) | -3.76%
34 | COC1CCCN(C(=O)NCCCF)C1 (stereo not given) | 0.215%
35 | NC(=O)NC(=O)CCSc1ccccc1Cl | 11.8%
36 | OC(COCc1cccs1)CSc1nnc2ccccn12 (stereo not given) | 1.66%
37 | Cc1nnc(N2CCN(C(=O)NC3CC3)CC2)c(C(N)=O)c1C | 4.34%
38 | CC(NC(=O)N1CCC(CO)CC1)c1csc2ccccc12 (stereo not given) | -5.4%
39 | Cc1ccc(S(=O)(=O)NC(=O)CCOCC(C)C)s1 | -5.36%
40 | Cc1ccc(C(C)N(C)CCS(=O)(=O)CCC(N)=O)cc1 (stereo not given) | -52.5%
41 | Cc1c(C(=O)NCC(C)C)nnn1-c1cccc2c1CCN(C)C2 | -7.69%
42 | COc1cccc(-c2ccc3nc(C4CCN(C(C)=O)CC4)nn3c2)c1 | 9.84%
43 | Cc1nc(CN2CCC3(C2)CN(Cc2ccco2)C3)cs1 | -106%
44 | Cc1cnc(C(=O)N2CCC3(CC2)CN(c2ccccn2)CCO3)cn1 | -80.2%

Row | SMILES | cytotoxicity at 10 µM
45 | Cc1[nH]c2ccccc2c1-c1ccnc(N[C@H](CO)CC(C)C)n1 | 0.97%
46 | CC(C)S(=O)(=O)NCc1cccnc1Oc1ccc(F)cc1F | 5.98%
47 | OC1(CN2CCCC2)COCCN(c2ncnc3[nH]cnc23)C1 (stereo not given) | 0.458%
48 | CC(C)=CCN1CCC2(CC1)c1ccccc1[C@@H](N1CCSCC1)[C@@H]2O | 7.25%
49 | CC(C)C(C(=O)N1CCC2(CC1)CN(C)C(=O)O2)c1ccccc1 (stereo not given) | -53.6%
50 | Cc1csc2c(N3CCC(NCCCC4CCOC4)CC3)ncnc12 (stereo not given) | 3.3%
51 | Cc1ccc(N2C[C@@H]3CN(C(=O)NC4CCCC4)C[C@]3(C(=O)O)C2)nn1 | 19.5%
52 | Cc1nccn1CCN1C(=O)CC2(CCCC2)CC1=O | -2.11%
53 | CCN(CC)C(=O)Cn1cc(C(=O)NCCCc2scnc2C)nn1 | -7.38%
54 | COc1c(C)cnc(CN2CCCCC2CCN2CCOCC2)c1C (stereo not given) | -4.27%
55 | CCc1csc(CNc2cc(C)nc(-c3cccnc3)n2)n1 | 4.83%
56 | Cc1ccc(-c2cc(C(=O)NCCCc3csc(N)n3)[nH]n2)s1 | 81.7%
57 | COc1ccccc1OC1(C(=O)O)CCN(c2nc(C)cnc2C)CC1 | -13.6%
58 | Cc1ccc(C#N)c(N2CCCC(c3nccn3Cc3cscn3)C2)n1 (stereo not given) | -1.9%
59 | O=C(c1ccnc(-n2cnnc2)c1)N1CCCC2(CCNC2)C1 (stereo not given) | -19.1%
60 | Cc1cccc(C(C(=O)NCc2nc(-c3ncccn3)no2)N(C)C)c1 (stereo not given) | -1.57%
61 | CC(=O)NCC1CCC2(CCN(c3ncc(C(C)=O)c(C)n3)CC2)O1 (stereo not given) | -0.611%
62 | CCCNC(=O)c1ccc(S(=O)(=O)NC2(COC)CCCC2)cc1 | -49.9%
63 | CC(=O)NCc1nnc2n1CCN(c1ncnc3c1CCC3)CC2 | 13%
64 | CN1CCCC1c1ccc(C(=O)Nc2c3c(nn2C)CCC3)s1 (stereo not given) | -7.3%
65 | CSCCNc1ccc(C(=O)N(C)Cc2ccc3ccccc3n2)cn1 | 9.65%
66 | CC1Oc2ccc(S(=O)(=O)NCCCn3ccnc3)cc2NC1=O (stereo not given) | 7.88%

Row | SMILES | cytotoxicity at 10 µM
67 | CSc1nccc(N2C[C@@H](CN3CCCCC3)[C@@H](CO)C2)n1 | -3.59%
68 | Cc1ccc(C)c(C(=O)Nc2ccc(OC3CCN(C)CC3)cc2)c1 | 8.97%
69 | COC(=O)c1ccc(CNCc2ccn(C)n2)cc1 | -2.64%
70 | CC(C)Cc1cc(NC(=O)c2n[nH]c3ccccc23)n(C)n1 | -15.9%
71 | Cc1cnn(C2CN(CC(=O)NCCCc3ccccc3)C2)c1 | 0.555%
72 | Cc1nc(CN2CCCN(CCOc3ccc(C#N)cc3)CC2)no1 | -5.93%
73 | CC(NC(=O)NCCN1CCCC1)c1nncn1C (stereo not given) | -5.68%
74 | CC(=O)N(Cc1noc(C2CC2)n1)C1CCN(CC2CCOCC2)C1 (stereo not given) | 1.29%
75 | COCCS(=O)(=O)Nc1ccc(-n2cncn2)c(F)c1 | -12.2%
76 | NC(=O)C1CCN(C(=O)NCc2cccnc2OCC(F)(F)F)C1 (stereo not given) | -11.2%
77 | CN(C)c1cc2c(nn1)CCN(C(=O)C1Cc3ccccc3O1)C2 (stereo not given) | -18.5%
78 | Cc1cc(C)n(CC2CCCCN2C(=O)c2ccc3c(c2)COC3)n1 (stereo not given) | -24.4%
79 | CCn1ncc2c1CCCC2NCc1ccccc1N1CCOCC1 (stereo not given) | -7.66%
80 | Cc1cnn(C2CCCN(C(=O)c3cccc4c3OCO4)C2)c1 (stereo not given) | -2.23%
81 | Cn1cc(CN2CCCN(C(=O)c3cn4ccccc4n3)CC2)cn1 | -5.97%
82 | Cn1cc(C2CCCN2Cc2csc(C(C)(C)C)n2)cn1 (stereo not given) | -4.87%
83 | CC(C)c1n[nH]c(C(=O)Nc2cc[nH]n2)c1Br | -9.73%
84 | Cc1cnn(CC(C)NCc2ccc(S(C)(=O)=O)cc2)c1 (stereo not given) | 4.62%
85 | CCN1CCN(CC(O)c2ccc(OC(F)(F)F)cc2)CC1 (stereo not given) | -4.47%
86 | Nc1nc(C(=O)NCC2CCC3(CCNCC3)CO2)cs1 (stereo not given) | 21%
87 | CN(C)C(=O)COC[C@]12COC[C@H]1CN(C1CCCC1)C2 | -108%
88 | Cn1cc(CNC2CCc3c(ccc(=O)n3Cc3cccnc3)C2)cn1 (stereo not given) | -108%

Row | SMILES | cytotoxicity at 10 µM
89 | Cc1ccc(CN2CCOC3(CCN(C(=O)C4CC=CC4)CC3)C2)cc1 | 15.5%
90 | CN(C)C(=O)C1CCC2(CCN(Cc3cnn(C)c3)CC2)C1 (stereo not given) | 5.01%
91 | N#Cc1ccc(N2CCCC3(CCC(=O)N3CC3CC3)CC2)nc1 (stereo not given) | -125%
92 | COCCN1CCC2(CC1)CC(NC(=O)C(C)C)c1ccccc1O2 (stereo not given) | 3.82%
93 | Cc1ccc(CN2CCO[C@H]3[C@H](OCc4cccnc4)CC[C@@H]32)o1 | 6.22%
94 | COCCN1C(=O)C2(CCN(CC3CC3)CC2)c2ccccc21 | -115%
95 | O=C(c1cccnc1)N1CCN2C[C@H](Oc3cncnc3)C[C@H]2C1 | 8.1%
96 | c1ccc(O[C@@H]2CC[C@H]3[C@H]2OCCN3CC2CCOCC2)nc1 | -1.02%
97 | CC(C)OCCCN(CC(=O)N1CCNCC1)C(=O)c1ccc(F)cc1 | 8.85%
98 | Fc1cnc(N2CCN3C[C@H](Oc4cncnc4)C[C@H]3C2)nc1 | -5.38%
99 | CNCC(=O)N1CCC(c2ccnc(Nc3ccc(C)cn3)n2)C1 (stereo not given) | -2.29%
100 | COCCN1CCO[C@H]2CCN(C(=O)c3ccnnc3)CC[C@@H]21 | 0.196%
101 | CNC(=O)CC1CC2(CCN(c3ncccn3)CC2)c2ccccc21 (stereo not given) | 11.6%
102 | Cn1ccc(CN2CCCC23CCN(Cc2cccc(F)c2)CC3)n1 | -103%
103 | CN(C)CCN1CCC2(CCN(C(=O)c3ccc(F)cc3)CC2)C1=O | -0.00146%
104 | N#Cc1cccc(CN2CC[C@@H]3CN(c4ncccn4)CCO[C@@H]3C2)c1 | -6.51%
105 | Cc1nc(CN2CCc3ncnc(C)c3CC2)cs1 | -1.8%
106 | Cc1nc(C2(O)CCCNCC2)sc1CCOc1ccccc1Cl (stereo not given) | -28.1%
107 | O=C(c1ccco1)N1CCCC2(CCN(c3nncs3)C2)C1 (stereo not given) | -97.4%
108 | COCCN1CCCn2cnc(CNC3CCCC3)c2C1 | 4.92%
109 | Cc1ccnn1CCC(=O)N1C[C@@H]2CC[C@H]1CN(CC(=O)N(C)C)C2 | 8.42%
110 | Oc1coc2cc(OC[C@@H]3CCCN4CCCC[C@H]34)ccc12 | 1.96%
